High-throughput results from PubChem BioAssay.
Rows were chosen to be rich in hits. Some 1.5% of all compounds tested hit in one or more screens of this group.
GASC-1 inh – inhibitors of human GASC-1 (JMJD2C) demethylase. Q9H3R0. GST-JMJD2C(1-420) H3K9me3 demethylation, DELFIA europium. inhibition, % at 2.35 µM. 0.069% of 330,000 active. AID 2099;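 active = more than half of a compound's replicate wells show inhibition beyond 50%, single wells judged on their own value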;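 note: signal counts dimethyl H3K9 product captured on neutravidin plate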
Target sequence (Q9H3R0 1-420 limits assumed): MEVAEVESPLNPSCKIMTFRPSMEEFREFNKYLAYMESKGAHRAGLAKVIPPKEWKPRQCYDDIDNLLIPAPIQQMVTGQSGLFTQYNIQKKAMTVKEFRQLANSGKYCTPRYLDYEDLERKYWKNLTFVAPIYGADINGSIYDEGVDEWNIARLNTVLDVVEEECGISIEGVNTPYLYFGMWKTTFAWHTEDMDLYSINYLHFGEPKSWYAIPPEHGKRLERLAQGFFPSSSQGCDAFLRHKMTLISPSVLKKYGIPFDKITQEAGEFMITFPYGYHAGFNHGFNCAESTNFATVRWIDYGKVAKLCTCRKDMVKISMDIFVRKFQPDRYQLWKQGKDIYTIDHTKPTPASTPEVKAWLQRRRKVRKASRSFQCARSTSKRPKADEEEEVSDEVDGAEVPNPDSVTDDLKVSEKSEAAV
GalR3 antag – blocks the human galanin receptor 3; 0.44% of 360,000 active; AID 651719; HEK293 GalR3-CNG cAMP membrane potential fluorescence; galR3 body fused to GalR1 C-terminus; inhibition, % at 3 µM;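 active = inhibition above the screen-wide average plus 3 SD, cut at about 13% in these data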;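 note: forskolin and galanin both at EC90 stimulate the cells; cAMP rise reported by CNG channel membrane potential dye signal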
Target sequence (O60755 1-299 limits assumed): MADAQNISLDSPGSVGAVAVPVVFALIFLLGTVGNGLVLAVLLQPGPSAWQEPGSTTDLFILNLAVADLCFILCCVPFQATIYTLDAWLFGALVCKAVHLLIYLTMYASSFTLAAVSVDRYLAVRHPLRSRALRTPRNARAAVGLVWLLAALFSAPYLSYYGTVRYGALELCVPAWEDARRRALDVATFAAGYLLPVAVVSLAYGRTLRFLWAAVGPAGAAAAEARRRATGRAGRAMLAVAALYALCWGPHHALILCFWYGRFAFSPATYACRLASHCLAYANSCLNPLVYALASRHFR
NR2E3 ag-1 – human photoreceptor-specific nuclear receptor agonism; CHO-S Gal4-NCOR/VP16-NR2E3 two-hybrid, luciferase; Q9Y5X4; inhibition of corepressor binding, % at 3.98 µM; 0.35% of 360,000 active; AID 602229;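 active = inhibition above the mean of all tested compounds plus 3 SD, cut at about 70% in these data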;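 note: higher means lower luciferase signal from less NR2E3 corepressor binding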
697 NFkB inh – inhibitors of the PMA/ionomycin-induced NF-kB reporter in 697 B cells. 697 B-cell NF-kB luciferase reporter, 16 h. inhibition, % at 4 µM. 0.33% of 330,000 active; in the data active = inhibition above about 35%
Jurkat NFkB inh – inhibitors of the PMA/ionomycin-induced NF-kB reporter in Jurkat cells. 0.53% of 330,000 active. AID 435003. inhibition, % at 4 µM. PMA/ionomycin-induced NF-kB luciferase reporter, luminescence; in the data active = inhibition above about 50%
NR2E3 ag-2 – NR2E3 (human) agonism; Q9Y5X4; AID 2300; inhibition of corepressor binding, % at 4.78 µM; GST-NR2E3/biotin-RetCOR TR-FRET, 1536-well; 0.12% of 320,000 active;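 active = percent inhibition above the cutoff of mean plus 3 SD of all tested compounds, set per screening campaign, cut at about 20% in these data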
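system = GST-tagged NR2E3 plus biotinylated RetCOR corepressor | input = 1.35 nM GST-NR2E3 | also added = 7 nM biotin-RetCOR | schedule = 5 h incubation at 4 °C | measured by = TR-FRET with europium anti-GST and streptavidin-D2, 340 nm excitation | read-out = percent loss of FRET ratio relative to control wells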
NR2E3 ag confirm – confirmation of human NR2E3 agonists; shares compounds with NR2E3 ag-1; 51% of 2,300 active; CHO-S mammalian two-hybrid NR2E3-NCOR, luciferase luminescence; inhibition, % at 3.98 µM;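 active = average inhibition above a cutoff equal to the mean inhibition of all tested compounds plus one SD, cut at about 70% in these data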
GAL4-VP16 luc – counter-screen for NR2E3 agonists: GAL4-VP16 reporter inhibitors. AID 624379. shares compounds with NR2E3 ag-1. inhibition, % at 3.98 µM. CHO-S GAL4-VP16 luciferase reporter, luminescence. 29% of 2,300 active;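 active = mean inhibition above a cutoff equal to the average over all tested compounds plus one standard deviation, cut at about 70% in these data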;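 note: luciferase from a UAS reporter driven by GAL4-VP16 transactivation; higher means less reporter light so more repression of VP16 activity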
Large screens that a line does not name were inactive (follow-up assays come after a bar, where shown).

COc1cc(C2c3cc4c(cc3C(O)C3COCC23)OCO4)cc(OC)c1OC (configuration not stated)	none (no result: GASC-1 inh, 697 NFkB inh, Jurkat NFkB inh, NR2E3 ag-2)
O=[N+]([O-])c1ccc(N2CCN(C(=S)Nc3ccc(F)cc3F)CC2)cc1	NR2E3 ag-1 74 | NR2E3 ag confirm 73 | GAL4-VP16 luc inactive
O=C(NC1CCCC1)c1cc(COc2ccc3ncccc3c2)on1	NR2E3 ag-1 95 (no result: GalR3 antag) | NR2E3 ag confirm 95 | GAL4-VP16 luc 84
O=c1cc(-c2ccccc2Cl)oc2c([N+](=O)[O-])c(O)cc(O)c12	NR2E3 ag-1 98 | NR2E3 ag confirm 99 | GAL4-VP16 luc 91
Cc1cc(OCc2cc(C(=O)N3CCC(Oc4cccnc4)CC3)no2)cc(C)c1Cl	NR2E3 ag-1 94 | NR2E3 ag confirm 93 | GAL4-VP16 luc 74
Cc1ccc(NC(=S)NC2CCSc3ccccc32)cc1C (configuration not stated)	none | NR2E3 ag confirm inactive | GAL4-VP16 luc inactive
COc1ccc(Cl)cc1NC(=O)CN(C)CC(=O)N1CC(=O)Nc2ccccc21	none
CCC(C)[C@H]1CNC(=S)N1CCc1cc(C(F)(F)F)cc(C(F)(F)F)c1 (some centres not stated)	none | NR2E3 ag confirm inactive | GAL4-VP16 luc inactive
CC1(C)Cc2ccccc2-c2nnc(-c3ccccn3)n21	none
COc1cc(/C=C/c2ccc3cccc(O)c3n2)cc(Br)c1OC	none
Nc1ncnc2c1ncn2[C@@H]1O[C@H](C(=O)N[C@@H](CO)c2ccccc2)[C@@H](O)[C@H]1O	none (no result: GASC-1 inh, 697 NFkB inh, Jurkat NFkB inh, NR2E3 ag-2)
Cc1ccc(-n2ncc(-c3nn[nH]n3)c2N)cc1	none
CCOc1cccc(C2C(C(=O)c3ccc(C)o3)=C(O)C(=O)N2Cc2ccccc2)c1 (configuration not stated)	none (no result: NR2E3 ag-2)
CC(=O)Nc1ccc(OCc2cccc3ccccc23)cc1	none | NR2E3 ag confirm inactive | GAL4-VP16 luc inactive
COc1ccc(NC(=O)C2CC3CCC2C3)c(OC)c1 (configuration not stated)	none
CN(C(=O)c1ccncc1)C1CCCCC1	none
COc1cnc(-c2ccccn2)nc1Sc1ccccc1	NR2E3 ag-1 94.3 | NR2E3 ag confirm inactive | GAL4-VP16 luc inactive
O=C(Nc1ccc2c(c1)OCCO2)c1ccc(Br)cc1	none
CCCCCCCCCCCCN1[C@@H](CC(=O)O)c2cc(C(F)(F)F)ccc2S1(=O)=O	none | NR2E3 ag confirm 98 | GAL4-VP16 luc inactive
Cc1ccc(NC(=O)c2c(C(F)(F)F)nn(C)c2SCc2cccc(C(F)(F)F)c2)cc1C	none | NR2E3 ag confirm inactive | GAL4-VP16 luc inactive
Cc1ccc(OCC(=O)N2N=C(C(F)(F)F)CC2(O)C(C)(C)C)cc1C (configuration not stated)	none | NR2E3 ag confirm inactive | GAL4-VP16 luc inactive
O=c1[nH]cc(N=Cc2cc([N+](=O)[O-])ccc2O)c(=O)[nH]1	none (no result: GalR3 antag, NR2E3 ag-1)
CC(C)(C)c1ccc(CSc2nc(N)cc(=O)[nH]2)cc1	NR2E3 ag-1 95.8 (no result: GalR3 antag) | NR2E3 ag confirm 76.2 | GAL4-VP16 luc inactive
CC(=O)Oc1c(C)cc(Cl)cc1C(=O)Nc1ccc([N+](=O)[O-])cc1Cl	NR2E3 ag-1 83 | NR2E3 ag confirm 99 | GAL4-VP16 luc 73
CC(=O)Nc1ccc(S(=O)(=O)Nc2ccc3c(c2)CCC3)cc1	none | NR2E3 ag confirm inactive | GAL4-VP16 luc inactive
CSCc1cc(N(C)c2ccccc2)nc(-c2ccccn2)n1	NR2E3 ag-1 109 | NR2E3 ag confirm inactive | GAL4-VP16 luc inactive
CN(C)S(=O)(=O)c1ccc(NC(=O)N2CCN(c3cccc(C(F)(F)F)c3)CC2)cc1	none | NR2E3 ag confirm 80 | GAL4-VP16 luc inactive
CCN(CC(=O)NCc1cccs1)C(=O)c1ccc(-c2cccc(C(F)(F)F)c2)o1	none | NR2E3 ag confirm inactive | GAL4-VP16 luc inactive
CCCCCCCCCCCCN1[C@@H](CC(=O)O)c2cc(F)ccc2S1(=O)=O	NR2E3 ag-1 95 | NR2E3 ag confirm 94 | GAL4-VP16 luc inactive
O=C(NCCc1ccccc1)/C(=C\c1cccc([N+](=O)[O-])c1)NC(=O)c1ccco1	none
CCOC(=O)C1CCN(S(=O)(=O)c2c[nH]c(=O)[nH]c2=O)CC1	none
Cc1ccc(/C=C/C(=O)c2c(C)cc(C)[nH]c2=O)cc1	none (no result: GalR3 antag) | NR2E3 ag confirm inactive | GAL4-VP16 luc inactive
Cn1nnnc1Sc1ncnc2scc(-c3ccccc3Br)c12	none | NR2E3 ag confirm inactive | GAL4-VP16 luc inactive
COC(=O)c1sccc1NC(=O)Cc1ccc(OC)c(OC)c1	none
O=C(CCC(=O)N1CCN(c2ccc(Cl)c(Cl)c2)CC1)c1ccccc1	NR2E3 ag-1 91 | NR2E3 ag confirm 96 | GAL4-VP16 luc 76
CCN(CC)S(=O)(=O)c1ccc(N2CCOCC2)c(NS(=O)(=O)c2cc(C(C)(C)C)ccc2C)c1	none | NR2E3 ag confirm inactive | GAL4-VP16 luc inactive
CSc1cccc(NS(=O)(=O)c2ccc(-c3coc(C)n3)cc2)c1	NR2E3 ag-1 93 | NR2E3 ag confirm 77 | GAL4-VP16 luc inactive
CC1Cc2ccccc2N1C(=S)NC(=O)c1ccc(Cl)cc1Cl (configuration not stated)	NR2E3 ag-1 78 | NR2E3 ag confirm inactive | GAL4-VP16 luc inactive
CCN(C(=O)COC(=O)CCOc1cc(C)ccc1C)c1c(N)n(Cc2ccccc2)c(=O)[nH]c1=O	none (no result: GASC-1 inh, 697 NFkB inh, Jurkat NFkB inh, NR2E3 ag-2)
c1csc(-c2ccc3ccccc3n2)c1	none
CCN(CC)S(=O)(=O)c1ccc(Cl)c(C(=O)Nc2ccc(Cl)cc2[N+](=O)[O-])c1	none | NR2E3 ag confirm 70 | GAL4-VP16 luc inactive
COc1ccc(N=C(NN)c2ccc3ccccc3n2)cc1	none | NR2E3 ag confirm inactive | GAL4-VP16 luc inactive
O=C(Nc1ccc2ccccc2c1)c1cccc([N+](=O)[O-])c1	none
COC(=O)c1ccc2nc(-c3ccco3)c(Cc3ccc(OC)cc3C)n2c1	none (no result: GASC-1 inh, 697 NFkB inh, Jurkat NFkB inh, NR2E3 ag-2)
COc1cc2sc(NC(=O)c3ccco3)nc2cc1Cl	none
COc1ccc(OC)c(NC(=O)COC(=O)[C@H](Cc2ccccc2)NC(=O)c2ccco2)c1	none (no result: NR2E3 ag-2)
O=C(Nc1ccc(OCC(F)(F)C(F)F)c(C(F)(F)F)c1)c1ccc(Cl)cc1	NR2E3 ag-1 89.9 | NR2E3 ag confirm inactive | GAL4-VP16 luc inactive
COc1ccc(NC(=O)C(C)N2c3cccc4cccc(c34)S2(=O)=O)cc1OC (configuration not stated)	none | NR2E3 ag confirm inactive | GAL4-VP16 luc inactive
O=C(NCc1cccnc1)/C(=C\c1ccc(-c2cccc(Cl)c2)o1)S(=O)(=O)c1ccccc1	NR2E3 ag-1 91 (no result: 697 NFkB inh, Jurkat NFkB inh) | NR2E3 ag confirm inactive | GAL4-VP16 luc inactive
Cc1ccc(NS(=O)(=O)c2ccc(-c3coc(C)n3)cc2)c(Br)c1	none | NR2E3 ag confirm inactive | GAL4-VP16 luc inactive
COC(=O)c1c(-c2ccc(C)cc2)csc1NC(=O)Cc1ccc(OC)c(OC)c1	none (no result: 697 NFkB inh, Jurkat NFkB inh, NR2E3 ag-2) | NR2E3 ag confirm inactive | GAL4-VP16 luc inactive
CC(=O)N1CCCc2ccc(NS(=O)(=O)c3ccc(C)c(C)c3)cc21	none | NR2E3 ag confirm inactive | GAL4-VP16 luc inactive
CC(C)NC(=O)N(C)C[C@H]1Oc2ccc(NC(=O)c3ccncc3)cc2C(=O)N([C@H](C)CO)C[C@@H]1C	none (no result: NR2E3 ag-2)
Cc1cccc(C)c1Nc1c(-c2ccccn2)nc2ccccn12	NR2E3 ag-1 77 | NR2E3 ag confirm inactive | GAL4-VP16 luc inactive
Cc1c(OCC(=O)N(C)c2ccccc2)ccc2c3c(c(=O)oc12)CCC3	none
